Results as given in publication PMC5814546 (Clinical Pharmacokinetics, 2017).
“Also recorded” adds a separate entry of the source. Like-named read-outs stand apart in the source and are kept apart here.

Key:
[1] = Phase I multiple ascending dose study of ALZ-801 capsule and tablet; type: in vivo, human; details: plasma; for Tmax / half-life / AUC / Cmax: both, human, oral; for half-life: t ½; for Cmax: C max; for lower C max for 265 mg tablet than 256.5 mg capsule: fed state
[2] = Single-dose ALZ-801 immediate-release tablet PK and food effect study; type: in vivo, human; details: plasma; for Cmax: C max
[3] = Urine drug recovery, renal clearance and estimate of oral bioavailability; type: in vivo, human; details: Cohort D, 24-h urine; for CL renal: both, human, urine and plasma, oral, 265 mg, CLr, mean ± SD
Method in brief: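 Cohort D: 265 mg immediate-release tablet in the fed state (meal 30 min pre-dose), once on day 1, twice daily days 2–6, once on day 7. Urine was collected over 24 h on days 1 and 7 and assayed by LC-MS (LLOQ 30 ng/mL ALZ-801, 100 ng/mL tramiprosate). Renal clearance was calculated as Ae divided by plasma AUC24.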

[4] = Drug substance properties; type: physicochemical
[5] = Summary of clinical safety and tolerability in phase I SAD and MAD studies; type: in vivo, human
Method in brief: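 Healthy volunteers received oral ALZ-801 as capsule or tablet, fasted or fed, in single and multiple-dose placebo-controlled studies. AEs were logged from first dose to discharge and at a follow-up call, then coded with MedDRA v18.1. QTc and safety laboratory tests were monitored against withdrawal criteria. Summaries are given as cases or cases (%).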

[6] = Phase I single ascending dose study of ALZ-801 loose-filled capsule; type: in vivo, human; details: both, human, plasma, oral, 100 mg, Plasma tramiprosate t ½, mean ± SD
Method in brief: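 Single fasted oral loose-filled capsules; 172 mg in 36 healthy subjects over 50 y (parallel, randomized 1:1:1), 300 mg in 15 subjects over 50 y. Plasma sampled over 48 h into K3 EDTA on ice, spun 2000g 10 min 4 °C, stored at or below −20 °C. LC-MS assay; non-compartmental analysis; Tmax as median (range).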

[7] = Bridging clinical dose analysis and projection of brain drug exposure; set-up: species or system human; details: for projected plasma tramiprosate AUC12: oral ALZ-801 265 mg twice daily, steady state
Method in brief: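 Projected from human plasma tramiprosate AUC after oral tablet: linear regression of steady-state dose vs AUC for 205 and 342 mg fed, with accumulation factor from Study 2 day 7/day 1 and modelled Study 3 data. Benchmark was the plasma AUC12 of the earlier 150 mg twice-daily tramiprosate trial. Brain exposure scaled by rodent brain/plasma ratio (14C-tramiprosate, single and steady-state).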

OAT3 = molecular target: T1, OAT3 (Homo sapiens, UniProt Q8TCC7); experiment: Effect on renal transporters; type: in vitro ADME; details: concentrations up to 100 mM; data on file
T1 sequence (Q8TCC7 1-542): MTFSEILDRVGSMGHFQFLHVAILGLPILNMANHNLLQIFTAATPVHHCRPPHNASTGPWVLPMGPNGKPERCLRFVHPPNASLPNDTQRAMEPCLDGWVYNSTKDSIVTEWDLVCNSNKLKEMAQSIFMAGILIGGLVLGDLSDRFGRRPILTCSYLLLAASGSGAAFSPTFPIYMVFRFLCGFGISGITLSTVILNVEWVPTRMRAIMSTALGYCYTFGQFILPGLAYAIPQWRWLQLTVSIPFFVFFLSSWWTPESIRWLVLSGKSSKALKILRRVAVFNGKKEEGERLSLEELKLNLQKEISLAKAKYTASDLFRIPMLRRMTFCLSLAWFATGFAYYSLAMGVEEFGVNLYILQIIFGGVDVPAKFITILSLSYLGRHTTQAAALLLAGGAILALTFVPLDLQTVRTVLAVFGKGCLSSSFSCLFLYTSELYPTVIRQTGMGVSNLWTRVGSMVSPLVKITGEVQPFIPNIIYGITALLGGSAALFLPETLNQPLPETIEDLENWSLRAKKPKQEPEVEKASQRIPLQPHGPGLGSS

[8] = cited from earlier work; for ADAS-cog difference compared with placebo: oral tramiprosate
[9] = system: brain amyloid plaque load; details: chronic oral treatment, TgCRND8 mice; cited from earlier work
Aβ oligomers = details: 1000-fold excess of tramiprosate, IMS-MS; cited from earlier work
[10] = 265 mg, AUC12, plasma, Day 1, fed, ALZ-801 tablet 265 mg (Cohort D), mean ± SD
[11] = 265 mg, AUC12, plasma, Day 7, fed, ALZ-801 tablet 265 mg twice daily (Cohort D), mean ± SD
[12] = 265 mg, AUC24, plasma, Day 1, fed, ALZ-801 tablet 265 mg (Cohort D), mean ± SD
[13] = 265 mg, AUC24, plasma, Day 7, fed, ALZ-801 tablet 265 mg twice daily (Cohort D), mean ± SD
[14] = 265 mg, Day 1, fed, ALZ-801 tablet 265 mg (Cohort D), mean ± SD
[15] = 265 mg, T max, Day 1, fed, ALZ-801 tablet 265 mg (Cohort D), mean ± SD
[16] = 265 mg, T max, Day 7, fed, ALZ-801 tablet 265 mg twice daily (Cohort D), mean ± SD
[17] = 265 mg, Day 7, fed, ALZ-801 tablet 265 mg twice daily (Cohort D), mean ± SD
[18] = 256.5 mg ALZ-801 capsules, day 1
[19] = repeated 256.5 mg ALZ-801 capsules, day 7
[20] = day 7 vs day 1, 171 and 256.5 mg capsules, fasted
[21] = 205 mg ALZ-801 tablets fed (Regimen C) vs fasted

CC(C)[C@H](N)C(=O)NCCCS(=O)(=O)O [ALZ-801, 3-(L-valyl) amino-1-propanesulfonic acid] showed a Tmax ([1]; 256.5 mg, T max, ALZ-801 capsule 171 and 256.5 mg, day 1, fasted) of 0.5 h, a Tmax ([1]; 256.5 mg, Tmax, Cohort C, capsule, fed, 256.5 mg QD, Day 1, median (range)) of ~1 h and a half-life ([1]; 256.5 mg, ALZ-801 capsule 171 and 256.5 mg, day 1, fasted) of ~1 h. The AUC [1, 10] was 10300 ng·h/mL, the AUC [1, 11] was 11200 ng·h/mL and the AUC [1, 12] was 10300 ng·h/mL. The AUC [1, 13] was 11200 ng·h/mL, the Cmax [1, 14] was 4960 ± 2650 ng/mL and the Tmax [1, 15] was 2.45 ± 0.848 h. It also gave a Tmax [1, 16] of 2.11 ± 0.553 h, a half-life [1, 14] of 1.05 ± 0.16 h and a half-life [1, 17] of 1.11 ± 0.263 h. The Tmax ([1]; 340 mg, T max, day 14, dosing in the fasted state) was ~0.5 h, the half-life ([1]; irrespective of dosing regimen and day) was ~1 h and the “lower C max in fed than fasted state” value [1, 18] was 25%. For the same compound, the “lower C max for 265 mg tablet than 256.5 mg capsule” value ([1]; day 1) was 22%, the “lower C max in fed than fasted state” value [1, 19] was 30% and the half-life ([2]; human, oral) was < 1 h. For the same compound, the Tmax ([2]; human, oral, 171 mg) was 1 h, the Tmax ([2]; human, oral, 205 mg) was 0.5 h and the “Mean Ae” value ([3]; Day 1, ALZ-801 tablet 265 mg) was 22.5 mg. The “Mean Ae” value ([3]; Day 7, ALZ-801 tablet 265 mg) was 24.1 mg, the CL renal ([3]; Day 1, ALZ-801 tablet 265 mg) was 36.4 ± 10.7 mL/min and the CL renal ([3]; Day 7, ALZ-801 tablet 265 mg) was 35.9 ± 19.9 mL/min. The pKa [4] was 7.69, the solubility ([4]; water) was > 200 mg/mL and the tolerability ([5]; oral, capsule or tablet, healthy volunteers) was “well tolerated”. The “dose-limiting toxicity or maximum tolerated dose” value ([5]; over 2 weeks of dosing at doses up to 342 mg twice daily) was “no dose-limiting toxicity or maximum tolerated dose (MTD) was observed; also recorded: no dose-limiting toxicity was observed”.
In the case of NCCCS(=O)(=O)O [tramiprosate, 3-amino-1-propanesulfonic acid], the half-life ([6]; after tramiprosate LF capsule 100 mg) is reported as 5.9 ± 5.22 h, the half-life ([6]; after tramiprosate MR tablet 100 mg) is reported as 4.99 ± 2.66 h and the AUC [1, 10] is reported as 3300 ± 608 ng·h/mL. The AUC [1, 11] was 4100 ± 687 ng·h/mL, the AUC [1, 12] was 3650 ± 670 ng·h/mL and the AUC [1, 13] was 5020 ± 859 ng·h/mL. For the same compound, the Cmax [1, 14] was 759 ± 163 ng/mL, the Cmax [1, 17] was 865 ± 172 ng/mL and the Tmax [1, 15] was 3.56 ± 0.88 h. For the same compound, the Tmax [1, 16] was 2.9 ± 0.603 h, the half-life [1, 14] was 8.94 ± 1.35 h and the half-life [1, 17] was 36.1 ± 4.15 h. The “lower C max in fed than fasted state” value [1, 18] was “approximately 13%”, the “accumulation ratio AUC12” value [1, 20] was 1.3 and the “accumulation ratio C max” value [1, 20] was 1.2. For the same compound, the “lower C max for 265 mg tablet than 256.5 mg capsule” value ([1]; day 1) was “approximately 12%”, the “lower C max for 265 mg tablets than 256.5 mg capsules” value ([1]; fed, day 7) was 11% and the “lower C max in fed than fasted state” value [1, 19] was ~18%. It also gave a half-life ([2]; human, oral, 171 mg) of 12.9 h, a Tmax ([2]; human, oral, 205 mg) of 1.5 h and a half-life ([2]; human, oral, 205 mg) of 16.5 h. The AUC(0-t) ([2]; human, oral, 205 mg, AUCt, 205 mg ALZ-801 tablets, fed (Regimen C)) was 2990 ng·h/mL, the Cmax ([2]; human, oral, 205 mg, 205 mg ALZ-801 tablets, fed (Regimen C)) was 638 ng/mL and the Cmax ([2]; human, oral, 342 mg, 342 mg ALZ-801 tablets, fed (Regimen D)) was 978 ng/mL. The “delay of T max with food” value [2, 21] was “approximately 30 min”, the “reduced C max with food” value [2, 21] was 17% and the “fold increase in C max for 1.7-fold increase in dose” value ([2]; 342 mg (Regimen D) vs 205 mg ALZ-801 tablets, fed) was 1.5 fold. For the same compound, the “interindividual variability for exposure” value ([2]; ALZ-801 tablet, fed and fasted states) was 20–35%, the “Mean Ae” value ([3]; Day 1, ALZ-801 tablet 265 mg) was 44.0 mg and the “Mean Ae” value ([3]; Day 7, ALZ-801 tablet 265 mg) was 58.4 mg. The CL renal ([3]; Day 1, ALZ-801 tablet 265 mg) was 201 ± 48.2 mL/min, the CL renal ([3]; Day 7, ALZ-801 tablet 265 mg) was 194 ± 85.1 mL/min and the “projected plasma tramiprosate AUC12” value ([7]; fasted) was “approximately 4844 ng/mL h”. For the same compound, the “projected plasma tramiprosate AUC12” value ([7]; fasted and fed combined) was ~4502 ng·h/mL, the “projected plasma tramiprosate AUC12” value ([7]; fed) was ~4360 ng·h/mL and the “Projected brain average concentration (C ss,av)” value ([7]; projected steady state, ALZ-801 tablet 265 mg twice daily, humans, 14C method) was “approximately 550 nM”. The “brain:plasma ratio (brain penetration), steady state” value ([7]; rodent, 14C method, projected after steady-state dosing) was ~ 40%, the “effect on renal transporter” value (OAT3) was “no effect” and the “ADAS-cog difference compared with placebo” value ([8]; APOE4 carriers) was 2 point. For the same compound, the “ADAS-cog difference compared with placebo” value ([8]; APOE4 homozygous (APOE4/4) patients) was 4 point, the CSF drug levels ([8]; oral tramiprosate 150 mg twice daily for 78 weeks) was 60 nM and the “mean plasma exposure AUC12” value ([8]; tramiprosate 150 mg twice daily, 78 weeks, phase III) was 4429 ng·h/mL. For the same compound, the “reduction in brain amyloid plaque load” value [9] was ~ 30% and the “formation of Aβ oligomers” value (Aβ oligomers) was “completely abrogated”.
